Assay [1] relates to Aorta. The assay is described as follows: Nitric oxide radical scavenging activity in rat aortic strip assessed as inhibition of acetylcholine-induced vasorelaxation at 100 uM. The class given is functional, tissue-based.
Assay [2] concerns Aorta. The assay is described as follows: Nitric oxide radical scavenging activity in rat aortic strip assessed as inhibition of acetylcholine-induced vasorelaxation at 10 uM. The class given is functional, tissue-based.
Assay [3] relates to Aorta. As to the kind of experiment: Nitric oxide radical scavenging activity in rat aortic strip assessed as inhibition of acetylcholine-induced vasorelaxation at 1 uM. The class given is functional, tissue-based.
Assay [4] concerns PC-12. The assay is described as follows: Radical scavenging activity in rat PC12 cells assessed as inhibition of hydroxyl radical-induced cell damage by MTT assay. The class given is functional, cell-based. The essentials:
(§1)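 PC12 cells grown in DMEM with 10% heat-inactivated horse serum, 5% FBS and 1.0 mM pyruvate at 37 °C, 5% CO2. Seeded at 20,000 cells/well on poly-L-lysine and attached 24 h. Pretreated 1 h with 12.5–200 µM compound. Damage induced by SNP 2 mM for 2 h (NO), H2O2 1 mM for 1 h, or H2O2 1 mM/Fe(II) 30 µM for 1 h (·OH). Media replaced, cells incubated 14 h, survival measured by MTT.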
Background: Formazan colour is commonly taken as a measure of viable cells.

In assay [5] the test system is PC-12. As to the kind of experiment: Radical scavenging activity in rat PC12 cells assessed as inhibition of nitric oxide radical-induced cell damage by MTT assay. The class given is functional, cell-based. The gist of the method: as §1
The subject of assay [6] is PC-12. As to the kind of experiment: Radical scavenging activity in rat PC12 cells assessed as inhibition of hydrogen peroxide radical-induced cell damage by MTT assay. The class given is functional, cell-based. The essentials:
as §1

pEC50: −log10 of the molar value. Where a SMILES comes first, the peptide text is derived from it.

One may read the inhibition as the drop in the measured response relative to a control, in per cent. As a reminder, the pEC50 is the EC50 on a negative log10 scale, so that one unit is a factor of ten. In the case of `CC1(C)N(O)C(c2ccc(OCCNC(=O)CC[C@H](N)C(=O)O)cc2)=[N+]([O-])C1(C)C`, the inhibition is 97.1% in the assay with Aorta [1], 72.4% with Aorta [2] and 26.2% in the assay on Aorta [3]. Moreover, the pEC50 in the assay with PC-12 [4] was 4.24; with PC-12 [5], 4.38; in the assay on PC-12 [6], 4.30.

For the compound `CC1(C)N(O)C(c2ccc(OCC(=O)NCCCC[C@H](N)C(=O)O)cc2)=[N+]([O-])C1(C)C`, the inhibition came out at 98.6% with Aorta [1], 72.3% with Aorta [2] and 25.4% in the assay on Aorta [3]. Further, the negative-log EC50 (pEC50) in the assay on PC-12 [4] is 4.01; in the assay with PC-12 [5] it was 4.04; in the assay on PC-12 [6], 4.53.

On to `CC(C)(C)OC(=O)N[C@@H](CCCCNC(=O)COc1ccc(C2=[N+]([O-])C(C)(C)C(C)(C)N2O)cc1)C(=O)O`, for which the inhibition came to 97.9% with Aorta [1], 72.7% in the assay on Aorta [2] and 28% in the assay on Aorta [3]. Further, the negative-log EC50 (pEC50) with PC-12 [4] is 4.01; with PC-12 [5] it was 4.05; with PC-12 [6], 4.53.

With `CC1(C)N(O)C(c2ccc(OCC(=O)N[C@@H](CCCNC(=N)N)C(=O)O)cc2)=[N+]([O-])C1(C)C`, the inhibition stood at 15.9% in the assay on Aorta [1], 10.7% with Aorta [2] and 7.8% in the assay with Aorta [3]. Besides, the pEC50 with PC-12 [4] is 4.00; in the assay on PC-12 [5] it was 4.03; in the assay on PC-12 [6], 4.49.

Turning to `CC(C)(C)OC(=O)N[C@@H](CCC(=O)NCCOc1ccc(C2=[N+]([O-])C(C)(C)C(C)(C)N2O)cc1)C(=O)O`, the figures for the inhibition in the assay on Aorta [1], with Aorta [2] and in the assay on Aorta [3] were 96.9%, 72.4% and 26%, respectively. Moreover, the pEC50 in the assay on PC-12 [4] is 4.23; in the assay with PC-12 [5] it was 4.37; in the assay on PC-12 [6], 4.30.

Consider `COC(=O)[C@@H](N)CC(=O)NCCOc1ccc(C2=[N+]([O-])C(C)(C)C(C)(C)N2O)cc1`, for which the results for the inhibition in the assay on Aorta [1], with Aorta [2] and in the assay with Aorta [3] were 99.1%, 76% and 29.2%, respectively. For the same compound, the negative logarithm of the EC50 (pEC50) with PC-12 [4] was 4.25; in the assay with PC-12 [5] it was 4.41; in the assay with PC-12 [6], 4.32.

Take `CC1(C)N(O)C(c2ccc(OCCNC(=O)CC[C@H](N)C(=O)N[C@@H](CS)C(=O)NCC(=O)O)cc2)=[N+]([O-])C1(C)C`: the negative-log EC50 (pEC50) with PC-12 [4] is 4.26; in the assay on PC-12 [5] it was 4.42; with PC-12 [6], 4.33.

`CC(C)(C)OC(=O)N[C@@H](CCCNC(=N)NC(=O)COc1ccc(C2=[N+]([O-])C(C)(C)C(C)(C)N2O)cc1)C(=O)O`: the values for the inhibition in the assay with Aorta [1], with Aorta [2] and in the assay on Aorta [3] were 95%, 71.2% and 24.1%, respectively. The negative-log EC50 (pEC50) was 3.99 in the assay with PC-12 [4], 4.03 with PC-12 [5] and 4.49 in the assay on PC-12 [6].

Take `CC1(C)N(O)C(c2ccc(OCCNC(=O)CC[C@H](N)C(=O)N[C@H](CS)C(=O)NCC(=O)O)cc2)=[N+]([O-])C1(C)C`: the results for the inhibition in the assay with Aorta [1], with Aorta [2] and with Aorta [3] were 97.3%, 72.2% and 25.9%, respectively.

Consider `N[C@@H](CCC(=O)O)C(=O)N[C@@H](CS)C(=O)NCC(=O)O` (H-Glu-Cys-Gly-OH), for which the inhibition stood at 9.2% in the assay on Aorta [1], 5.2% in the assay on Aorta [2] and 3.2% in the assay on Aorta [3].

For `CC1(C)N(O)C(c2ccc(OCCNC(=O)C[C@H](N)C(=O)O)cc2)=[N+]([O-])C1(C)C`, the inhibition in the assay on Aorta [1] stood at 97.5%; with Aorta [2], 72.8%; in the assay with Aorta [3], 26.7%. Also, the pEC50 with PC-12 [4] is 4.23; in the assay with PC-12 [5], 4.37; in the assay on PC-12 [6] it was 4.31.

With `CC1(C)N(O)C(c2ccc(OCC(=O)N[C@@H](CCCCN)C(=O)O)cc2)=[N+]([O-])C1(C)C`, the inhibition with Aorta [1] was found to be 98.9%; in the assay on Aorta [2], 74%; in the assay on Aorta [3], 28.7%. Moreover, the negative logarithm of the EC50 (pEC50) in the assay on PC-12 [4] is 4.00; in the assay with PC-12 [5] it was 4.04; in the assay with PC-12 [6], 4.52.
